SMILES strings stand for the structures. ≈ marks a conversion by molar mass, not a printed value. Calls of active or inactive are those of the source. The calls are words filed in the database; no cut-off is given here.

Here are results for 14 compounds from ChEMBL document CHEMBL2069224, “Synthesis and cytotoxic activity of non-naturally substituted 4-oxycoumarin derivatives” (Bioorg Med Chem Lett, 2012).

Series [1] has as its system MCF7. The experiment in a line: Cytotoxicity against human MCF7 cells assessed as cell viability at 10 uM after 72 hrs by WST1 assay relative to control. Type of series: functional. To be noted: MCF7, 72 h, read-out: Activity. The procedure, abridged: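 After 24 h attachment, MCF-7 cells (RPMI 1640, 10% FBS, L-glutamine, antibiotics, 37 °C, 5% CO2) were exposed 72 h to a single 10 µM concentration. WST-1 was added at 1/10 volume, incubated 60 min at 37 °C, and absorbance read at 450 nm. Viability is expressed as % of vehicle-treated cells, from three independent experiments each in triplicate.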
(In general: Tetrazolium assays rely on reduction of a dye to a coloured formazan, in cell work by metabolically active cells.)

Series [2] concerns HL-60. The series is described as follows: Cytotoxicity against human HL60 cells assessed as cell viability at 10 uM after 72 hrs by WST1 assay relative to control. Type of series: functional. To be noted: HL-60, 72 h, read-out: Activity. The procedure, abridged:
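Suspension HL-60 cells were kept in IMDM with 20% FBS, L-glutamine and antibiotics at 37 °C under 5% CO2. They were seeded without an attachment wait and exposed 72 h to a single 10 µM concentration. WST-1 was added at 1/10 volume, incubated 60 min at 37 °C, and formazan read at 450 nm. Viability is given as % of vehicle-treated cells, from three independent experiments in triplicate.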

In series [3] the test system is MCF7. The series is described as follows: Cytotoxicity against human MCF7 cells after 72 hrs by WST1 assay in presence of 20% FBS. Type of series: functional, cell-based. To be noted: MCF7, 72 h. In outline: (§1)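 MCF-7 cells from ATCC were grown in RPMI 1640 with 10% FBS, 2 mM L-glutamine and antibiotics at 37 °C under 5% CO2. They were seeded in 96-well plates, allowed to attach 24 h, then treated 72 h at 0.01–100 µM in 10% or 20% FBS. WST-1 was added at 1/10 volume for 60 min at 37 °C and A450 read. IC50 came from nonlinear least-squares fitting of % viability vs vehicle.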

Series [4] relates to U-937. The series is described as follows: Cytotoxicity against human U937 cells after 72 hrs by WST1 assay in presence of 10% FBS. Type of series: functional, cell-based. The procedure, abridged: (§2)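 Cells were cultured with 10% FBS. Viability runs used 10% or 20% FBS and 72 h exposure over 0.01–100 µM. WST-1 cleavage to formazan was read at 450 nm. % viable cells vs vehicle was fitted by nonlinear least squares to give IC50.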

The subject of series [5] is HL-60. The series is described as follows: Cytotoxicity against human HL60 cells after 72 hrs by WST1 assay in presence of 20% FBS. Format: functional, cell-based. As to conditions: HL-60, 72 h. The procedure, abridged:
(§3)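 HL-60 cells from ATCC were grown in IMDM with 2 mM L-glutamine, 20% FBS, amphotericin B, penicillin and streptomycin at 37 °C under 5% CO2. Suspension cells were seeded without an attachment wait, then treated 72 h at 0.01–100 µM in 10% or 20% FBS. WST-1 was added at 1/10 volume for 60 min at 37 °C and A450 read. IC50 came from a nonlinear least-squares fit of % viable cells vs vehicle.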

The next series deals with N2a. The series is described as follows: Cytotoxicity against mouse Neuro2a cells after 72 hrs by WST1 assay in presence of 10% FBS. Type of series: functional, cell-based. The procedure, abridged:
as §2

The nature of series [6]: Cytotoxicity against mouse Neuro2a cells after 72 hrs by WST1 assay in presence of 20% FBS. Format: functional, cell-based. To be noted: N2a. In outline:
as §2

The nature of series [7]: Solubility of the compound in RPMI 1640 medium by microscopic analysis. Type of series: physicochemical. In outline: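 Compound solubility in the assay medium was judged by microscopic inspection.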
Series [8] has as its system U-937. The experiment in a line: Cytotoxicity against human U937 cells after 72 hrs by WST1 assay in presence of 20% FBS. Type of series: functional, cell-based. To be noted: U-937, 72 h. In outline:
as §2

In series [9] the test system is MCF7. The series is described as follows: Cytotoxicity against human MCF7 cells after 72 hrs by WST1 assay in presence of 10% FBS. Type of series: functional, cell-based. The procedure, abridged: as §1
The subject of series [10] is HL-60. The series is described as follows: Cytotoxicity against human HL60 cells after 72 hrs by WST1 assay in presence of 10% FBS. Type of series: functional, cell-based. The procedure, abridged: as §3

On to `COc1ccc(-c2c(O)c3ccccc3oc2=O)cc1`, for which the viability at 10 µM in the series with MCF7 [1] turned out to be 115%; in the series with HL-60 [2] it was 86.6%.
For `COc1ccc(-c2c(O)c3cc(C)ccc3oc2=O)c(OC)c1` the same measures were 69% and 74.4%.
For the compound `O=c1cc(OCc2ccccc2)c2ccccc2o1`, the figures for the viability at 10 µM with MCF7 [1] and in the series with HL-60 [2] were 95% and 72.7%, respectively.
`COc1cc(OC)c2c(O)cc(=O)oc2c1`: the IC50 – broadly, the concentration needed to halve the response being measured – in the series on MCF7 [3] turned out to be 2.1 µM; with HL-60 [5], 2 µM; in series [6], 0.55 µM; in the series on U-937 [8], 0.21 µM. Also, the outcome in the series with U-937 [4], in the series on N2a, with MCF7 [9] and with HL-60 [10] was Active. For the same compound, the solubility (commonly the dissolved amount per volume that the medium holds) in series [7] stood at 20 µM (≈ 4.44 µg/mL). The figures for the viability at 10 µM in the series on MCF7 [1] and in the series with HL-60 [2] were 17.1% and 23.2%, respectively.
Turning to `COc1ccc(-c2c(O)c3cc(C)ccc3oc2=O)cc1`, the viability at 10 µM worked out at 106% in the series on MCF7 [1] and 83.9% with HL-60 [2].
Consider `O=c1oc2ccccc2c(O)c1-c1ccccc1`, for which the viability at 10 µM came to 96.7% in the series with MCF7 [1] and 73.4% in the series on HL-60 [2].
In the case of `COc1ccc(-c2c(O)c3ccccc3oc2=O)c(OC)c1`, the viability at 10 µM with MCF7 [1] amounted to 91.9%; in the series on HL-60 [2], 100%.
As to `Cc1ccc2oc(=O)c(-c3ccccc3)c(O)c2c1`, the figures for the viability at 10 µM with MCF7 [1] and in the series on HL-60 [2] were 72.6% and 73.9%, respectively.
For `Cc1ccc2oc(=O)cc(OCc3ccccc3)c2c1` the same measures were 104% and 76%.
On to `Cc1ccc2oc(=O)c(-c3ccccc3)c(OCc3ccccc3)c2c1`, for which the viability at 10 µM was determined as 53.5% with MCF7 [1] and 92.3% in the series on HL-60 [2].
For `O=c1oc2ccccc2c(OCc2ccccc2)c1-c1ccccc1`, in that order: 113% and 94.7%.
Regarding `O=c1ccc2ccccc2o1` [COUMARIN], the IC50 (with MCF7 [3]; in the series on HL-60 [5]; in series [6]; in the series on U-937 [8]) was greater than 50 µM throughout.
For the compound `CC/C(=C(\c1ccccc1)c1ccc(OCCN(C)C)cc1)c1ccccc1` [TAMOXIFEN], the values for the IC50 with MCF7 [3] and in the series with HL-60 [5] were 8.6 µM and 14.3 µM, respectively.
On to `COc1ccc2c(O)cc(=O)oc2c1OC`, for which the IC50 is 62.3 µM in the series with MCF7 [3], 9.1 µM in the series with HL-60 [5], 1.4 µM in [6] and 4.3 µM in the series on U-937 [8]. In addition, the outcome with U-937 [4], with N2a and in the series on HL-60 [10] was Active. Besides, the solubility in series [7] came out at 100 µM (≈ 22.2 µg/mL). The viability at 10 µM with MCF7 [1] turned out to be 114%; in the series with HL-60 [2], 28.9%.
